According to publication PMC7569488 (Science signaling, 2020):
Changes are numbered by the printed parent chain.

Experiments:
[1] = system: MKP3 and MKP1; details: cited from earlier work
[2] = biological target: T1, MKP5-CD (Homo sapiens, UniProt Q9Y6W6); assay: Malachite green phosphatase assay with p38α MAPK phosphopeptide substrate; format: biochemical
T1 sequence (Q9Y6W6 320-467): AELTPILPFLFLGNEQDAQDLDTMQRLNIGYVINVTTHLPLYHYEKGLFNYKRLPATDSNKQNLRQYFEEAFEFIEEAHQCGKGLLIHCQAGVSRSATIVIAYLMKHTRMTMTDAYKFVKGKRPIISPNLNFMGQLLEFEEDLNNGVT

[3] = biological target: T2, PTP-1B (Homo sapiens, UniProt P18031); assay: Phosphatase selectivity assay, PTP-1B; format: biochemical
T2 sequence (P18031 1-435): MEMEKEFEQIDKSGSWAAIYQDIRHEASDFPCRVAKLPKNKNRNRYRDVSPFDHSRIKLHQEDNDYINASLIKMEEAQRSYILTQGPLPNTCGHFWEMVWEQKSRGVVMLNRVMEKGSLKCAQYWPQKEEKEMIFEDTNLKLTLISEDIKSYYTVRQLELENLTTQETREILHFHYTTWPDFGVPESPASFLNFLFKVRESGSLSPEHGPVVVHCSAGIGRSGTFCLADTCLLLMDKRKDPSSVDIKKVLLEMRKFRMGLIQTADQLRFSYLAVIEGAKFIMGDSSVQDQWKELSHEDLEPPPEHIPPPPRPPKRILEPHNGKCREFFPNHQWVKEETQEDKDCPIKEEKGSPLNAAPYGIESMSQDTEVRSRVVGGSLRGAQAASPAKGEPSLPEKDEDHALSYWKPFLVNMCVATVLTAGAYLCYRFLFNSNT

[4] = system: MKP3; assay: DiFMUP phosphatase assay, MKP3; format: biochemical; details: DiFMUP substrate
[5] = system: MKP7; assay: p38α MAPK phosphopeptide phosphatase assay, MKP7; format: biochemical; details: p38α MAPK phosphopeptide substrate
Summary of the method: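 MKP7-CD (residues 156-301) and MKP5-CD were E. coli-expressed and thrombin-cleaved. Each was assayed with the p38α MAPK diphosphopeptide DDE(Nle)(pT)G(pY)VATR, and released phosphate was detected by malachite green. Activity was normalized to DMSO control and fit to a hyperbolic inhibition equation. The IC50 for MKP7-CD was compared with the IC50 for MKP5-CD.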

[6] = biological target: T1, MKP5-CD; assay: Phosphate sensor steady-state kinetic assay with full-length p38α MAPK substrate; format: biochemical
[7] = biological target: T1, MKP5-CD; assay: DiFMUP steady-state kinetic assay; format: biochemical; details: DiFMUP substrate
[8] = biological target: T1, MKP5-CD; assay: Transient stopped-flow kinetic assay with DiFMUP; format: biochemical
[9] = biological target: T3, MKP5 single mutant M431L (Homo sapiens, UniProt Q9Y6W6, M431L); assay: Malachite green assay, MKP5 M431L mutant; format: biochemical
T3 sequence (Q9Y6W6 320-467 M431L): T1 sequence (Q9Y6W6 320-467) with M112L

[10] = biological target: T4, MKP5 single mutant T432D (Homo sapiens, UniProt Q9Y6W6, T432D); assay: Malachite green assay, MKP5 T432D mutant; format: biochemical
T4 sequence (Q9Y6W6 320-467 T432D): T1 sequence (Q9Y6W6 320-467) with T113D

[11] = biological target: T5, MKP5 M431L/T432D double mutant (Homo sapiens, UniProt Q9Y6W6, M431L/T432D); assay: Malachite green assay, MKP5 M431L/T432D double mutant; format: biochemical; details: p38α MAPK phosphopeptide
T5 sequence (Q9Y6W6 320-467 M431L/T432D): T1 sequence (Q9Y6W6 320-467) with M112L, T113D

[12] = system: MKP5-CD Tyr^435 mutants (alanine, serine, tryptophan); assay: Binding and inhibition experiments with Tyr435 mutants; format: biochemical, human; details: Y435A, Y435S, Y435W
[13] = system: MKP5 mutants M431L, T432D and M431L/T432D; assay: Binding affinity for Met431/Thr432 mutants; design: species or system human
[14] = system: p38α MAPK; assay: p38α MAPK activation in C2C12 myoblasts; format: cell-based, mouse; details: highest concentration of Compound 1, dose-dependent
Summary of the method: (§1)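 C2C12 myoblasts (ATCC) were treated with test compound (0, 10, 25, 50 μM) overnight, serum-starved 4 h, lysed and immunoblotted. Antibodies: phospho-ERK1/2 Thr202/Tyr204, phospho-JNK Thr183/Tyr185, phospho-p38α Thr180/Tyr182, plus the matching total proteins. The pMAPK/MAPK ratio was quantified by direct fluorescence imaging. Four independent experiments; means ± SEM; two-tailed t-test.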

[15] = system: JNK; assay: JNK activation in C2C12 myoblasts; format: cell-based, mouse; details: highest concentration of Compound 1
Summary of the method: as §1

[16] = system: ERK1/2; assay: ERK1/2 activation in C2C12 myoblasts; format: cell-based, mouse; details: even at the highest concentration
Summary of the method: as §1

[17] = system: C2C12 myoblasts; assay: C2C12 myoblast proliferation; format: cell-based, mouse; details: C2C12, 72 hr
[18] = system: C2C12 myoblasts; assay: C2C12 myoblast differentiation; format: cell-based, mouse; details: C2C12, 72 h
Summary of the method: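 C2C12 myoblasts were plated in growth medium, then switched to DMEM with 0.1% FBS, 5 μg/mL insulin and 5 μg/mL selenium, plus DMSO vehicle or test compound. Differentiation ran 72 hr. Cells were stained with MF20 antibody (myosin heavy chain) and DAPI. Fusion index = % of nuclei in myotubes with ≥2 nuclei over total nuclei, counted from ≥10 fields. Means ± SEM; two-tailed t-test.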

[19] = system: Smad2; assay: TGF-β1-mediated Smad2 phosphorylation in MEFs; format: cell-based, mouse; details: TGF-β1 1 ng/ml 10 minutes
[20] = system: p38α MAPK; assay: p38α MAPK phosphorylation in MEFs; format: cell-based, mouse
Summary of the method: (§2)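 Mouse embryo fibroblasts were derived from Mkp5+/+ and Mkp5−/− embryos (days 13-14) and spontaneously immortalized. Cells were treated with test compound overnight, serum-starved 4 h, then stimulated with TGF-β1 (1 ng/ml) for 10 min. Lysates were immunoblotted for phospho- and total MAPK, and the ratio was quantified by fluorescence imaging. 3-6 independent experiments; means ± SEM; t-test.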

[21] = system: JNK; assay: JNK phosphorylation in MEFs; format: cell-based, mouse
Summary of the method: as §2

[22] = system: ERK1/2; assay: ERK1/2 phosphorylation in MEFs; format: cell-based, mouse; details: Mkp5−/− MEFs
Summary of the method: as §2

[23] = Solubility; format: physicochemical

O=C1/C(=C/c2ccccc2)C(NC2CCCCC2)c2ccccc21 (centres unmarked) [BCI]
relative potency MKP3 versus MKP1 [1]: relative equipotency

CSc1scc2c1-c1nc(SCC(=O)C(C)(C)C)ncc1CC2 [Compound 1, 3,3-dimethyl-1-((9-(methylthio)-5,6-dihydrothieno[3,4-h]quinazolin-2-yl)thio)butan-2-one]
IC50 ([2]; IC50 against MKP5-CD, p38α MAPK phosphopeptide substrate): ~3.9 µM | extent of inhibition of MKP5-CD phosphatase activity ([2]; p38α MAPK phosphopeptide): did not fully inhibit | IC50 [3]: > 100 µM | increase in IC50 for MKP3 relative to MKP5 [4]: at least 16 fold | increase in IC50 for MKP7 relative to MKP5 [5]: at least 16 fold | Ki [6]: 8.9 ± 2.2 µM | α (mixed-mechanism inhibition) ([6]; full-length p38α MAPK substrate): ≈ 17.4 | α (mixed mechanism of inhibition) [7]: 4.2 | fold change of burst rate (k1) ([8]; 20 and 40 μM Compound 1): 7 fold | burst rate (k1) in the presence of Compound 1 ([8]; 20 and 40 μM Compound 1 (8.4 ± 0.2 s^−1 without)): 1.2 ± 0.02 s⁻¹ | IC50 [9]: 99 µM | IC50 [10]: 61 µM | inhibition of MKP5 M431L/T432D double mutant [11]: nearly abolished inhibition | binding to and inhibition of Tyr435 mutants [12]: capable of binding to and inhibiting the activity of only the Y435W mutant | binding affinity for M431L, T432D and M431L/T432D mutants [13]: Concomitant reductions in the binding affinity | activation of p38α MAPK [14]: up to 4 fold | JNK activation [15]: up to 2 fold | activation of ERK1/2 [16]: did not alter the activation of ERK1/2 | myoblast proliferation (BrdU-positive cells) [17]: did not affect C2C12 myoblast proliferation | myoblast differentiation (myotube fusion index) [18]: significantly increased | TGF-β1-mediated Smad2 phosphorylation ([19]; Mkp5+/+ MEFs): inhibited TGF-β1-mediated Smad2 phosphorylation | TGF-β1-mediated Smad2 phosphorylation ([19]; Mkp5−/− MEFs): failed to inhibit Smad2 phosphorylation further | phosphorylation of p38α MAPK ([20]; Mkp5−/− MEFs): did not result in additional phosphorylation | phosphorylation of p38α MAPK ([20]; wild type MEFs): dose-dependent increase | phosphorylation of JNK ([21]; Mkp5−/− MEFs): did not result in additional phosphorylation | phosphorylation of JNK ([21]; wild type MEFs): dose-dependent increase | ERK1/2 phosphorylation [22]: unaffected | solubility [23]: modest solubility
